Data published in ChEMBL document CHEMBL5620421, “2,6-Disubstituted 7-(naphthalen-2-ylmethyl)-7H-purines as a new class of potent antitubercular agents inhibiting DprE1” (Eur J Med Chem, 2023).
In brackets after ≈: the same amount, converted by molar mass. Activity calls are given as the source filed them. The rule behind the calls is not given here.

Experiments:
[1] = tested on: Mycobacterium tuberculosis; experiment: Antimycobacterial activity against MDR clinical isolate Mycobacterium tuberculosis 8666/2010 assessed as inhibition of mycobacterial growth measured after 14 to 21 days of incubation by Sulas semisynthetic medium based assay; type: functional; conditions: time 14-21 day
Outline: (§1)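 Clinical MDR/XDR M. tuberculosis isolates were tested by the Sula's semisynthetic medium micromethod. Compounds in DMSO at 1000 to 0.5 μmol/L, in twofold-type steps. Incubation at 37 °C, read at 14 and 21 days. MIC99 is the lowest concentration inhibiting >99% of growth. Drug resistance or susceptibility of each isolate is to amikacin, clofazimine, gentamicin, ofloxacin, streptomycin and the others listed.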

[2] = tested on: Staphylococcus epidermidis; experiment: Antibacterial activity against Staphylococcus epidermidis C1936 assessed as inhibition of bacterial growth incubated for 24 to 48 hrs by microdilution broth method; type: functional, organism-based; conditions: time 24-48 hrs
Outline: (§2)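 Clinical isolates kept at –70 °C and subcultured twice on Mueller-Hinton agar, using the second subculture. Broth microdilution in Mueller-Hinton broth at pH 7.4 with two-fold serial compound dilutions and DMSO ≤1% final. Inoculum was 10 μL of a 1.5 × 10⁸ CFU/mL suspension. Incubated at 36 °C ± 1 °C and read at 24 h and 48 h. MIC taken as 95% growth inhibition.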

[3] = tested on: Mycobacterium tuberculosis; experiment: Antimycobacterial activity against XDR clinical isolate Mycobacterium tuberculosis 9449/2007 assessed as inhibition of mycobacterial growth measured after 14 to 21 days of incubation by Sulas semisynthetic medium based assay; type: functional; conditions: time 14-21 day; outline: as §1
Pseudomonas aeruginosa [4] = experiment: Antibacterial activity against multidrug-resistant Pseudomonas aeruginosa A1245 assessed as inhibition of bacterial growth incubated for 24 to 48 hrs by microdilution broth method; type: functional, organism-based; conditions: time 24-48 hrs
Outline: (§3)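 Clinical isolates, stored at −70 °C, were passaged twice on Mueller-Hinton agar. Broth microdilution in Mueller-Hinton broth, pH 7.4, with twofold serial dilutions. DMSO was at most 1% final. Inoculum 1.5 × 10⁸ CFU/mL suspension. MIC is 95% growth inhibition, read after 24 and 48 h at 36 °C.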

Enterococcus faecium [5] = experiment: Antibacterial activity against vancomycin-resistant Enterococcus faecium assessed as inhibition of bacterial growth incubated for 24 to 48 hrs by microdilution broth method; type: functional, organism-based; conditions: time 24-48 hrs; outline: as §3
[6] = tested on: Mycobacterium tuberculosis; experiment: Antimycobacterial activity against XDR clinical isolate Mycobacterium tuberculosis PRAHA 1 assessed as inhibition of mycobacterial growth measured after 14 to 21 days of incubation by Sulas semisynthetic medium based assay; type: functional; conditions: time 14-21 day; outline: as §1
[7] = tested on: Mycobacterium tuberculosis; experiment: Antimycobacterial activity against XDR clinical isolate Mycobacterium tuberculosis 7357/1998 assessed as inhibition of mycobacterial growth measured after 14 to 21 days of incubation by Sulas semisynthetic medium based assay; type: functional; conditions: time 14-21 day; outline: as §1
[8] = Selectivity index, ratio of IC50 for cytotoxicity against human HepG2 cells by MTT assay to MIC99 for antitubercular activity against Mycobacterium tuberculosis CNCTC My 331/88 (H37Rv) assessed as inhibition of bacterial growth measured after 14 days of incubation; type: functional; conditions: time 14 day
Outline: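 HepG2 cells, 15 × 10³/well, were attached overnight and exposed 24 h to serial dilutions (DMSO ≤1%). Read by MTT at 0.5 mg/mL for 1 h and 570 nm. IC50 from 4-parameter regression, three independent experiments in triplicate. SI is HepG2 IC50 divided by H37Rv MIC99.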

Mycobacterium kansasii = experiment: Antitubercular activity against Mycobacterium kansasii CNCTC My 235/80 assessed as inhibition of bacterial growth measured after 7 days of incubation by Sulas semisynthetic medium based assay; type: functional; conditions: CNCTC My 235/80, 168 h, time 7 day
Outline: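 Micromethod in Sula's semisynthetic medium. MIC is the lowest concentration inhibiting >99% of the mycobacterial population. Isoniazid was the standard.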

Klebsiella pneumoniae [9] = experiment: Antibacterial activity against ESBL positive Klebsiella pneumoniae C1914 assessed as inhibition of bacterial growth incubated for 24 to 48 hrs by microdilution broth method; type: functional, organism-based; conditions: time 24-48 hrs; outline: as §2
[10] = tested on: Mycobacterium tuberculosis; experiment: Antimycobacterial activity against MDR clinical isolate Mycobacterium tuberculosis 234/2005 assessed as inhibition of mycobacterial growth measured after 14 to 21 days of incubation by Sulas semisynthetic medium based assay; type: functional; conditions: time 14-21 day; outline: as §1
[11] = Stability in human plasma assessed as compound remaining at 1 uM incubated for 15 to 120 mins by LC-MS analysis; type: ADME, cell-free; conditions: time 15-120 min, read-out: Stability
Outline: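 Stopped with acetonitrile containing internal standard and centrifuged at 12,000 rpm for 5 min at 4 °C. Supernatant analysed by LC-MS in positive mode. % remaining taken from compound/IS peak-area ratios at 120 versus 0 min.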

Staphylococcus aureus [12] = experiment: Antibacterial activity against Staphylococcus aureus C1947 assessed as inhibition of bacterial growth incubated for 24 to 48 hrs by microdilution broth method; type: functional, organism-based; conditions: time 24-48 hrs; outline: as §2
Escherichia coli [13] = experiment: Antibacterial activity against Escherichia coli A1235 assessed as inhibition of bacterial growth incubated for 24 to 48 hrs by microdilution broth method; type: functional, organism-based; conditions: time 24-48 hrs; outline: as §2
[14] = tested on: Mycobacterium tuberculosis; experiment: Antimycobacterial activity against MDR clinical isolate Mycobacterium tuberculosis PRAHA 1 assessed as inhibition of mycobacterial growth measured after 14 to 21 days of incubation by Sulas semisynthetic medium based assay; type: functional; conditions: time 14-21 day; outline: as §1
[15] = Aqueous solubility of compound incubated for 20 mins by UV-Visible spectrophotometric analysis; type: physicochemical; conditions: buffer
Outline: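 Solubility in ultrapure water containing 5% DMSO. Absorbance taken at each compound's λmax and compared with a six-point calibration made by serial dilution of a 50 μM standard, fitted by linear regression. Over-saturated solutions were sonicated at 37 °C for 10 min and centrifuged at 8000 RPM for 10 min. Supernatant absorbance was read, after dilution with 5% DMSO/water if above the calibration range.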

[16] = tested on: Mycobacterium tuberculosis; experiment: Antimycobacterial activity against MDR clinical isolate Mycobacterium tuberculosis 7357/1998 assessed as inhibition of mycobacterial growth measured after 14 to 21 days of incubation by Sulas semisynthetic medium based assay; type: functional; conditions: time 14-21 day; outline: as §1
[17] = Intrinsic clearance in human liver microsomes at 3 uM incubated for 5 to 45 min in presence of NADPH by LC-MS analysis; type: ADME, Microsome; conditions: time 5-45 min, read-out: CLH
[18] = tested on: Mycobacterium tuberculosis; experiment: Antimycobacterial activity against XDR clinical isolate Mycobacterium tuberculosis 8666/2010 assessed as inhibition of mycobacterial growth measured after 14 to 21 days of incubation by Sulas semisynthetic medium based assay; type: functional; conditions: time 14-21 day; outline: as §1
Escherichia coli [19] = experiment: Antibacterial activity against Escherichia coli A1235 assessed as inhibition of bacterial growth at 125 uM incubated for 24 to 48 hrs by microdilution broth method; type: functional, organism-based; conditions: time 24-48 hrs
Staphylococcus aureus [20] = experiment: Antibacterial activity against methicilin-resistant Staphylococcus aureus C1923 assessed as inhibition of bacterial growth at 125 uM incubated for 24 to 48 hrs by microdilution broth method; type: functional, organism-based; conditions: time 24-48 hrs
Enterococcus faecium [21] = experiment: Antibacterial activity against vancomycin-resistant Enterococcus faecium assessed as inhibition of bacterial growth at 125 uM incubated for 24 to 48 hrs by microdilution broth method; type: functional, organism-based; conditions: time 24-48 hrs
Pseudomonas aeruginosa [22] = experiment: Antibacterial activity against multidrug-resistant Pseudomonas aeruginosa A1245 assessed as inhibition of bacterial growth at 125 uM incubated for 24 to 48 hrs by microdilution broth method; type: functional, organism-based; conditions: time 24-48 hrs
Staphylococcus aureus [23] = experiment: Antibacterial activity against Staphylococcus aureus C1947 assessed as inhibition of bacterial growth at 125 uM incubated for 24 to 48 hrs by microdilution broth method; type: functional, organism-based; conditions: time 24-48 hrs
Klebsiella pneumoniae [24] = experiment: Antibacterial activity against ESBL positive Klebsiella pneumoniae C1914 assessed as inhibition of bacterial growth at 125 uM incubated for 24 to 48 hrs by microdilution broth method; type: functional, organism-based; conditions: time 24-48 hrs

Structure (SMILES)	MIC99 [1]	Activity [2]	MIC99 [3]	Activity (Pseudomonas aeruginosa [4])	Activity (Enterococcus faecium [5])	MIC99 [6]	MIC99 [7]	Selectivity Index [8]	MIC99 (Mycobacterium kansasii)	Activity (Klebsiella pneumoniae [9])	MIC99 [10]	remaining at 1 µM [11]	Activity (Staphylococcus aureus [12])	Activity (Escherichia coli [13])	MIC99 [14]	solubility at 20 min [15]	MIC99 [16]	microsomal CLint at 3 µM [17]	MIC99 [18]	Activity (Escherichia coli [19])	also measured
c1ccc2cc(Cn3cnc4nc(N5CCOCC5)nc(NC5CCC5)c43)ccc2c1	4 µM (≈ 1.66 µg/mL)	Active	8 µM (≈ 3.32 µg/mL)	inactive	Active	4 µM (≈ 1.66 µg/mL)	8 µM (≈ 3.32 µg/mL)	16.5	8 µM (≈ 3.32 µg/mL)	inactive	4 µM (≈ 1.66 µg/mL)	97.5%	Active	inactive	4 µM (≈ 1.66 µg/mL)	159 µM (≈ 65.9 µg/mL)	4 µM (≈ 1.66 µg/mL)	36.6 µL/min/mg	8 µM (≈ 3.32 µg/mL)	–	–
CCOc1nc(N2CCOCC2)nc2ncn(Cc3ccc4ccccc4c3)c12	2 µM (≈ 0.779 µg/mL)	inactive	4 µM (≈ 1.56 µg/mL)	inactive	inactive	–	–	43.45	8 µM (≈ 3.12 µg/mL)	inactive	–	99.6%	inactive	inactive	–	81.3 µM (≈ 31.7 µg/mL)	–	24.4 µL/min/mg	2 µM (≈ 0.779 µg/mL)	inactive	Activity (Staphylococcus aureus [20]): inactive; Activity (Enterococcus faecium [21]): inactive; Activity (Pseudomonas aeruginosa [22]): inactive; Activity (Staphylococcus aureus [23]): inactive; Activity (Klebsiella pneumoniae [24]): inactive
O=c1[nH]c(N2CCOCC2)nc2ncn(Cc3ccc4ccccc4c3)c12	32 µM (≈ 11.6 µg/mL)	inactive	64 µM (≈ 23.1 µg/mL)	inactive	inactive	64 µM (≈ 23.1 µg/mL)	64 µM (≈ 23.1 µg/mL)	31.25	32 µM (≈ 11.6 µg/mL)	inactive	16 µM (≈ 5.78 µg/mL)	96.6%	inactive	inactive	32 µM (≈ 11.6 µg/mL)	46.9 µM (≈ 16.9 µg/mL)	32 µM (≈ 11.6 µg/mL)	12.6 µL/min/mg	64 µM (≈ 23.1 µg/mL)	–	–
Nc1nc(N2CCOCC2)nc2ncn(Cc3ccc4ccccc4c3)c12	2 µM (≈ 0.721 µg/mL)	inactive	4 µM (≈ 1.44 µg/mL)	inactive	inactive	–	–	>125	–	inactive	–	103%	inactive	inactive	–	97.7 µM (≈ 35.2 µg/mL)	–	16.8 µL/min/mg	4 µM (≈ 1.44 µg/mL)	inactive	Activity (Staphylococcus aureus [20]): inactive; Activity (Enterococcus faecium [21]): inactive; Activity (Pseudomonas aeruginosa [22]): inactive; Activity (Staphylococcus aureus [23]): inactive; Activity (Klebsiella pneumoniae [24]): inactive
